Only some compounds are listed: those with a hit (about 4.9% of all), similar ones and a draw of the others.
STAT3 act = STAT3 signaling activation. 190,000 tested, 0.91% active. activation (% of control), % at 5.6 µM. U3A cells, IL-6 STAT3-luciferase reporter, luminescence; 100% = signal with IL-6 EC80 alone;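 active means activation above the screen-wide mean of compound activation plus 3 SD, cut at about 130% in these data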
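Assay system – human STAT1-deficient U3A cells with stable STAT3-luciferase reporter · Also added – IL-6 (33 ng/mL) · Schedule – compound 1 h, then IL-6 6 h at 37 °C · Technique – reporter luminescence signal · Evaluation – % activation versus median of IL-6-stimulated wells · Benchmarks – IL-6-only wells as 100% reference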
FLuc act counter = affects firefly luciferase, flagging false hits in luciferase stimulation screens. P08659. ATPlite luciferase biochemical, luminescence, 10 min; 0 = ATP-free wells, 1 = DMSO control. activation factor at 10 µM. 200,000 tested, under 10 active;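 active means luciferase activation factor, scaled between plate controls, of at least 2 with compound at 10 µM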
Target sequence (P08659 whole entry, looked up): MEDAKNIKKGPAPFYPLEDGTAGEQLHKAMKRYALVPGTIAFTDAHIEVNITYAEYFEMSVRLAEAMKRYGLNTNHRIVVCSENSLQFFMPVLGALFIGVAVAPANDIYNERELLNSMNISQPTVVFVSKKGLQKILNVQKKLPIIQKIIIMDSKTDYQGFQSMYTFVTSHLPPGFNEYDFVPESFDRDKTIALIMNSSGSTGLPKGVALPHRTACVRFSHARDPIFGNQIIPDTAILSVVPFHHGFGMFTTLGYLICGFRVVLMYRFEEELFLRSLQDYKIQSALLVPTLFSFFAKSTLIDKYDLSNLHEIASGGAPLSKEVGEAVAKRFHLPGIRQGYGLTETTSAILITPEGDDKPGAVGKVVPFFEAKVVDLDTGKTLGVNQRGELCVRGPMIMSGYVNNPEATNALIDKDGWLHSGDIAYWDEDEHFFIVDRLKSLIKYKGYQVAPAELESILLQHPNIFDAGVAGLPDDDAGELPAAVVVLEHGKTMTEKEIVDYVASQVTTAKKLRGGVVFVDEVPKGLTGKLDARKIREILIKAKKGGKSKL
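Assay system – cell-free luciferase reagent · Medium – PBS-based ATP solution · Dosing – test compounds dosed from 2 mM stocks in 100% DMSO · Timing – 10 min, room temperature · Technique – light output (luminescence) · Measure – luminescence gain marking luciferase activators · Controls – No-ATP low control, compound-free enzyme-plus-ATP high control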
STAT1 inh = reduces IFN-gamma driven STAT1 reporter signal; inhibition, % at 5.5 µM; 200,000 tested, 0.35% active; NIH 3T3 STAT1-luciferase reporter, luminescence;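 active means inhibition above a set limit, the mean inhibition across all tested compounds plus 3 SD, cut at about 34% in these data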
FLuc inhib CS = inhibits firefly luciferase, flagging false hits in luciferase inhibition screens. ATPLite firefly luciferase biochemical luminescence, 10 min. inhibition, % at 10 µM. 200,000 tested, 1.5% active. AID 1006;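 active means inhibition above about 50% when tested at 10 µM, limit read from the data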
STAT3 inh = STAT3 signaling inhibition; U3A cells, IL-6 STAT3-luciferase reporter, luminescence; host cell line lacks STAT1; inhibition, % at 5.5 µM; 190,000 tested, 0.89% active;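 active means inhibition above the mean inhibition across all screened compounds plus 3 SD, cut at about 44% in these data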
STAT1 activator = increases IFN-gamma driven STAT1 reporter signal. AID 932. 200,000 tested, 2.6% active. NIH 3T3 STAT1-luciferase reporter, luminescence; 100% = IFN-gamma alone, no compound. activation (% of control), % at 5.5 µM;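 active means activation above the screen-wide mean activation plus 3 SD, cut at about 130% in these data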
STAT1 act conf = confirmation of STAT1 signaling activators. 1,200 tested, 97% active. NIH 3T3 STAT1-luciferase reporter, IFN-gamma potentiation, luminescence; 100% = IFN-gamma EC80 alone, no compound. activation (% of control), % at 5.7 µM. shares compounds with STAT1 activator. AID 1262;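 active means activation above a set limit carried over from the earlier primary STAT1 screen, cut at about 140% in these data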
NFkB act = counter-screen for STAT1 activators: NF-kappaB activation; shares compounds with STAT1 activator; HEK293T NF-kB luciferase reporter, TNF-alpha stimulated, luminescence; 100% = TNF-alpha with vehicle only; activation (% of control), % at 5.7 µM; 1,200 tested, 43% active; AID 1306;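 active means activation above the mean of solvent-only control wells plus 3 SD, set per campaign, cut at about 130% in these data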;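 further: TNF-alpha given at a submaximal dose yielding about 80% of full reporter signal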
STAT3 act 2 = activates human STAT3, counter-screen to STAT1 activators; shares compounds with STAT1 activator; U3A cells STAT3-luciferase reporter, IL-6, luminescence; cells lack STAT1; 100 = IL-6 alone, no compound effect; activation (% of control), % at 5.7 µM; 1,200 tested, 46% active;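 active means activation above the solvent-only control well mean plus 3 SD, set per plate batch, cut at about 110% in these data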;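 further: higher means more STAT3 reporter activation so hits are non-selective activators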
A number is an active result; i = inactive; nt = no result shown.

SMILES | STAT3 act | FLuc act counter | STAT1 inh | FLuc inhib CS | STAT3 inh | STAT1 activator | STAT1 act conf | NFkB act | STAT3 act 2
Cc1cc(C)cc(NC(=O)c2ccc([N+](=O)[O-])o2)c1 | i | i | i | i | i | 162 | i | i | i
Cc1ccc(NC(=O)CSCC(=O)NCCc2ccccn2)c(C)c1 | i | i | i | i | i | i | nt | nt | nt
CC(C)Cc1cc(C(=O)N2CCCC(CCC(=O)N(C)CCc3ccccn3)C2)no1 (stereo not given) | i | i | i | i | i | i | nt | nt | nt
CC(=O)OCC(=O)Nc1ccc(N=Nc2ccccc2)cc1 | i | i | i | i | i | 162 | 190 | 135 | 114
COc1ccc2c(c1)CCC/C2=N\NC(=O)c1ccoc1C | i | i | i | i | i | 150.8 | 128.7 | i | i
COc1ccc(S(=O)(=O)Nc2cc(Sc3ncn[nH]3)c(O)c3ccccc23)cc1 | i | i | i | i | i | i | nt | nt | nt
NC(=O)c1ccsc1NC(=O)c1coc2ccccc2c1=O | i | i | i | 71 | i | 166 | 217 | i | 113
CCCOC(=O)CSc1nnc(-c2ccc(Cl)cc2Cl)o1 | i | i | i | i | i | i | nt | nt | nt
c1ccc2c(c1)oc1c(Nc3ccc4c(c3)OCCO4)ncnc12 | i | i | i | i | i | 179.9 | 260.4 | 141.3 | 114.0
Cc1nc2cc(NC(=O)NCc3ccc4c(c3)OCO4)ccc2o1 | i | i | i | i | i | i | nt | nt | nt
CC(C)C(=O)OCC(=O)Nc1ccc(N=Nc2ccccc2)cc1 | i | i | i | i | i | 151 | 184 | 140 | 117
COc1ccc(C(=O)/C=C/Nc2ccc(S(=O)(=O)Nc3cccc(C(C)=O)c3)cc2)cc1 | i | i | i | i | i | i | nt | nt | nt
Cc1[nH]nc(Nc2ccccc2)c1[N+](=O)[O-] | i | i | i | i | i | i | nt | nt | nt
CN(C)c1ccc(/C=N/N2C(=N)N(c3ccccc3)C(=S)C2=Nc2ccccc2)cc1 | i | nt | i | nt | i | 163 | 185 | 134 | 113
Cc1ccc(C(=O)N2CCc3ccccc32)o1 | i | i | i | i | i | 165 | 183 | i | i
CCOc1ccccc1NC(=O)c1cc(C(=O)Nc2ccccc2OCC)cc(N2C(=O)CCC2=O)c1 | i | i | i | i | i | i | nt | nt | nt
COc1ccc(N/C=C/C(=O)c2ccc3c(c2)OCO3)cc1OC | i | i | i | 60 | i | 161 | 178 | 136 | i
O=CN1N=C(c2ccccc2)CC1c1ccccc1[N+](=O)[O-] (stereo not given) | i | i | i | i | i | i | nt | nt | nt
CC1=CC(c2ccccc2)=Nc2ccc(C)cc2N1 | i | i | i | i | i | 165 | 202 | i | 131
CSc1nnc(C)c(=O)n1COC(=O)COc1ccc(Cl)cc1Cl | i | i | i | i | i | i | nt | nt | nt
COc1ccc(/C=N/Nc2nc3ccccc3[nH]2)cc1OC | i | i | i | i | i | i | nt | nt | nt
CCCNC(=O)c1cc(-c2ccc(OC)cc2)on1 | i | i | i | i | i | 152.5 | 170.5 | 134.2 | i
CCOC(=O)c1ccc[n+](CC(=O)Nc2cc(C(F)(F)F)ccc2Cl)c1 | i | i | i | i | i | i | nt | nt | nt
O=C(COc1ccccc1[N+](=O)[O-])Nc1cccnc1 | i | i | i | i | i | i | nt | nt | nt
COc1ccc(/C=C/c2nc3ccccc3n2Cc2ccccc2OC)cc1 | i | i | i | 88 | i | 154 | 166 | i | 113
SMILES | STAT3 act | FLuc act counter | STAT1 inh | FLuc inhib CS | STAT3 inh | STAT1 activator | STAT1 act conf | NFkB act | STAT3 act 2
Cc1ccnc(NC(=S)NC(=O)c2cccs2)c1 | i | i | i | 87 | i | 237 | 263 | 166 | 132
O=C(c1cc(-c2ccc(Cl)c(Cl)c2)on1)N1CCCCC1 | i | i | i | i | i | 159 | 188 | 137 | 114
Cc1cccc(C)c1NC(=S)N(Cc1ccccc1)Cc1cccs1 | i | i | i | i | i | i | nt | nt | nt
COc1ccc(-c2nc3ccccc3s2)cc1NC(C)=O | i | i | i | i | i | 173 | 195 | i | 119
Cc1nn2cc(-c3ccc(-c4ccccc4)cc3)nc2s1 | i | i | i | i | i | i | nt | nt | nt
COC(=O)c1ccc(COc2ccccc2/C=C(\C#N)C(=O)Nc2ccc(C)cc2)cc1 | i | i | i | i | i | 151 | 195 | 135 | i
COc1ccc(CNC(=O)c2ccc(C(C)C)cc2)cc1 | i | i | i | i | i | 151 | 177 | 144 | 128
CSc1ccc(CN(C)CC(=O)NC(C)c2ccccc2)cc1 (stereo not given) | i | i | i | i | i | i | nt | nt | nt
COc1cc(C(=O)Nc2ccc(C)cn2)c([N+](=O)[O-])cc1OC | i | i | i | i | i | i | nt | nt | nt
CCN(CC(=O)Nc1ccc2c(c1)OCCO2)CC(=O)Nc1cc(C)on1 | i | i | i | i | i | i | nt | nt | nt
COc1ccccc1Nc1nnc(SCC(=O)N2CCCC2)s1 | i | i | i | i | i | i | nt | nt | nt
Nc1cc2nn(-c3ccccc3)nc2cc1Cl | i | i | i | i | i | 166 | 238 | i | 151
Oc1ccc(-c2cccc(-c3ccc(O)cc3)n2)cc1 | i | i | i | i | i | i | nt | nt | nt
O=c1c(C(c2ccccc2)c2c(O)nc3n(c2=O)CCS3)c(O)nc2n1CCS2 | i | i | i | i | i | i | nt | nt | nt
N#C/C(=C\c1ccc(N2CCOCC2)o1)c1ccccc1 | i | i | i | i | i | 160.7 | 234.8 | 149.9 | 126.5
CC(=O)NC(=S)Nc1sc2c(c1C#N)CCCCC2 | i | i | i | 72.2 | i | 166.6 | 186.4 | i | i
c1ccc(-c2ccccc2-c2nc(-c3cccnc3)no2)cc1 | i | i | i | i | i | i | nt | nt | nt
CN(C)c1ccc(/C=C/c2nnnn2-c2ccccc2)cc1 | i | i | i | i | i | 171.8 | 187.0 | 133.9 | 117.8
COc1cc(/C=N/OCC(=O)NC2CCCCC2C)ccc1OCc1ccc(Cl)cc1 (stereo not given) | i | i | i | i | i | 158 | 182 | 134 | i

Assay outcomes: PubChem BioAssay, several laboratories
